# Kir21 block: inhibitors of mouse Kir2.1 inward-rectifier potassium channel | AID 1672, 2009 | HEK293-Kir2.1, FluxOR thallium flux fluorescence; stronger effect = lower value | Inward rectifier potassium channel 2 (Mus musculus), P35561 | B-score at 10 µM | hit rate 0.85% among 310,000;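 active = fluorescence ratio B-score at or below minus 3 SD of library scores, with starting-brightness B-score within 2 SD, cut at about -4.2 in these data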;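 also: channel flux triggered by added potassium and thallium sulfate stimulus; B-score of peak minus minimum fluorescence over baseline after thallium stimulus; more negative B-score means stronger Kir2.1 block with less thallium influx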
# KCNQ1 inh: inhibitors of human KCNQ1 channel, primary screen, cell-based, thallium flux, high-throughput; B-score at 10 µM; Potassium voltage-gated channel subfamily KQT member 1 (Homo sapiens), P51787; hit rate 1.3% among 310,000; AID 2642, 2010; CHO-K1 KCNQ1, FluxOR thallium flux fluorescence; stronger effect = higher value;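 active = compounds whose thallium flux B-score, printed positive for inhibition, exceeds three library SD while starting fluorescence stays within three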;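 also: channel opened by potassium depolarization with thallium stimulus after 20 min compound exposure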
# KCNK3 block: human KCNK3 channel inhibitors, primary screen, CHO cells, FluxOR thallium flux, B-score; Potassium channel subfamily K member 3 (Homo sapiens), O14649; FluxOR fluorescence; stronger effect = lower value; B-score at 10 µM; hit rate 0.84% among 340,000; AID 602410, 2012;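 active = B-score under library mean minus 4 SD, starting fluorescence ratio at most library mean plus 5 SD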;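 also: more negative B-score means stronger inhibition of thallium flux through KCNK3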
# hERG protect: hERG rescue from dofetilide block, primary screen, cell-based, CHO-hERG, FluxOR thallium flux, dofetilide IC70 | Voltage-gated inwardly rectifying potassium channel KCNH2 (Homo sapiens), Q12809 | dofetilide IC70 present | activation (rescue from dofetilide block), less the hit threshold, % at 10 µM | hit rate 0.51% among 310,000;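 active = activation above the mean of controls blocked by dofetilide plus 5 SD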;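 also: thallium influx through hERG after potassium depolarization seen as dye fluorescence rise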
# KCNQ1 pot: potentiators or activators of KCNQ1 channel, primary screen, cell-based, thallium flux, high-throughput | Potassium voltage-gated channel subfamily KQT member 1 (Homo sapiens), P51787 | hit rate 0.35% among 310,000 | CHO-K1 KCNQ1, thallium flux FluxOR fluorescence; stronger effect = higher value | AID 2648, 2010 | B-score at 10 µM;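 active = fluorescence ratio B-score, a plate-corrected score, at least three library SD, with initial intensity B-score within 5 SD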
#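 Test system: CHO-K1 cells stably expressing KCNQ1 / Medium: assay buffer / Also added: depolarizing K+/Tl+ stimulus, K2SO4 and Tl2SO4 each 12.5 mM in 5x stock / Incubation: 90 min dye loading and 20 min compound exposure, both at room temperature / Signal: thallium influx via FluxOR fluorescence, kinetic imaging / Evaluation: B score of baseline-normalized fluorescence ratio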
# KCNK9 block: KCNK9 potassium channel inhibitors, primary screen, HEK293 cells, thallium flux | Potassium channel subfamily K member 9 (Homo sapiens), Q9NPC2 | FluxOR thallium flux fluorescence; stronger effect = lower value | B-score at 10 µM | hit rate 1.2% among 310,000 | AID 488922, 2010;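 active = ratio B-score over 3 SD below the library mean, with starting fluorescence within 5 SD of its mean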;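 also: negative B-score means less thallium flux so channel inhibition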
# KCNQ1 block val: KCNQ1 potassium channel inhibitors, confirmation, cell-based, Tl flux, duplicate | shares compounds with KCNQ1 inh | KCNQ1 cell line, FluxOR thallium flux fluorescence | inhibition, % at 10 µM | hit rate 93% among 1,600 | AID 588353, 2011;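 active = primary screen active, with duplicate mean exceeding buffer control mean plus 3 SD of buffer wells, cut at about 28% in these data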;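 also: 0% = buffer control ratio and 100% = XE991 inhibitor control ratio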
# CHO KCNQ1 ctr: thallium flux effects in parental CHO cells, counter-screen for KCNQ1 inhibitor project, cell-based, Tl flux | shares compounds with KCNQ1 inh | parental CHO-K1, FluxOR thallium flux fluorescence ratio; stronger effect = lower value; zero means no signal rise above baseline | fluorescence ratio (Tl flux) at 10 µM | hit rate 21% among 1,600;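 active = mean of duplicate thallium-flux fluorescence ratios in parental host cells more than 5 SD below the buffer control mean, cut at about 0.38 in these data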;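 also: ratio is peak minus minimum fluorescence divided by baseline fluorescence; actives read low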
# KCNQ1 APC inh: KCNQ1 channel inhibitors, confirmation, orthogonal assay, cell-based, automated electrophysiology; KCNQ1-CHO cells, automated patch clamp current; hit rate 20% among 490; calls only at 10 µM; shares compounds with KCNQ1 inh; AID 624120, 2012;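 active = KCNQ1 current drop exceeding 3 SD of negative control wells, seen in both duplicate runs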;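 also: steady state current during a 2 s step from -80 to +40 mV; negative values mean current inhibition and positive values mean potentiation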
# KCNQ2 spec: KCNQ2 channel inhibition, selectivity assay for KCNQ1 inhibitor project, cell-based; shares compounds with KCNQ1 inh; inhibition, % at 10 µM; AID 651746, 2012; hit rate 71% among 1,600; KCNQ2 cells, FluxOR thallium flux fluorescence;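 active = mean percent inhibition of the KCNQ2 thallium signal more than 5 SD above the buffer-only control wells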;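 also: KCNQ2 expressed in CHO cells; 0% = buffer control wells and 100% = XE-991 inhibitor control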
# KCNQ1-KCNE1 inh: KCNQ1/KCNE1 channel inhibition, selectivity assay for KCNQ1 inhibitor project, CHO-K1 cells, thallium flux, FluxOR | shares compounds with KCNQ1 inh | inhibition, % at 10 µM | hit rate 77% among 1,600 | FluxOR thallium flux fluorescence;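 active = mean percent inhibition of duplicate wells above the buffer-only control mean plus 3 SD of those controls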;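 also: 0% = buffer only wells and 100% = XE-991 inhibitor control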
# Target sequence (P51787 whole entry, looked up): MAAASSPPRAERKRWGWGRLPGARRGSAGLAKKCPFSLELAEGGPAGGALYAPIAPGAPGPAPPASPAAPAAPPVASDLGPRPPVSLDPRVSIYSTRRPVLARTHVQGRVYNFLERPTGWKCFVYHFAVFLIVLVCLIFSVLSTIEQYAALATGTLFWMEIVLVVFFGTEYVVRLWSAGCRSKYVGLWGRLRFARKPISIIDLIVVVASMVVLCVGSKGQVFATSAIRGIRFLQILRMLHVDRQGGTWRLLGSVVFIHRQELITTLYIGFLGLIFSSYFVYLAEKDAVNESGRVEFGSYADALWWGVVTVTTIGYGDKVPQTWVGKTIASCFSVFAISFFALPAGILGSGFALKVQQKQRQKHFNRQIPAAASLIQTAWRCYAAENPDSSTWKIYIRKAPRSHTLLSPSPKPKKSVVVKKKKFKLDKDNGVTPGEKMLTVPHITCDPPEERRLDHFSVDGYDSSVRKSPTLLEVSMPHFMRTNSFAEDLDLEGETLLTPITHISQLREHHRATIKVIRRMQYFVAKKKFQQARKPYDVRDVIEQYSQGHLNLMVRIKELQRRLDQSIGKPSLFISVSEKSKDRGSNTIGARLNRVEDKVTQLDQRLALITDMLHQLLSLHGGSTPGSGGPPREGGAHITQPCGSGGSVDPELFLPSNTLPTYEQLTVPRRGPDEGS
# KCNK9 block conf: KCNK9 potassium channel inhibitors, confirmation, HEK293 cells, thallium flux, duplicate | hit rate 43% among 4,900 | FluxOR thallium flux fluorescence | AID 492992, 2010 | inhibition, % at 10 µM | shares compounds with KCNK9 block;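 active = thallium signal inhibited by more than 5 SD of the compound-free buffer control wells, on both duplicate plates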;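 also: 0% = assay buffer control wells without compound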
# Kir2-1 spec: mouse Kir2.1 channel inhibition, confirmation, selectivity assay for KCNK9 modulator project, cell-based, HEK293, thallium flux; inhibition, % at 10 µM; Kir2.1 cells, FluxOR thallium flux fluorescence; AID 492993, 2010; hit rate 4% among 4,900; shares compounds with KCNK9 block;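 active = thallium signal drop more than 5 SD beyond the mean of the no-compound control wells, seen in both duplicate plates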;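 also: signal is fluorescence rise after thallium addition divided by baseline fluorescence; plate controls were assay buffer only for no effect and full block by chlorpromazine control for full effect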
# KCNK9 uninduced: thallium flux in non-induced HEK293 cells, confirmation, counter-screen for KCNK9 inhibitor project, cell-based, second counter screen, non-induced KCNK9-HEK293 | shares compounds with KCNK9 block | FluxOR thallium flux | inhibition, % at 10 µM | hit rate 40% among 4,900;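 active = thallium signal drop beyond 5 SD of the untreated control mean, on both duplicate plates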;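 also: plate controls were buffer only IC0 wells for no effect and SID17386958 at its maximal inhibitory level for full effect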
# KCNK3 inh conf: retest of human KCNK3 channel inhibitors, confirmation, CHO cells, FluxOR thallium flux, triplicate | shares compounds with KCNK3 block | hit rate 99% among 2,400 | ratio percent of control, % at 10 µM | FluxOR fluorescence; 0% buffer, 100% carvedilol maximal block | AID 651638, 2012;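 active = ratio percent of control, averaged over triplicates, above buffer control mean plus 5 SD, cut at about 64% in these data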;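 also: ratio is the fluorescence rise from min to max over baseline after thallium stimulus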
# KCNK3 uninduced: thallium flux inhibition in non-induced cells, primary screen, counter-screen for KCNK3 inhibitor project, cell-based, non-induced KCNK3 line, FluxOR thallium, triplicate; shares compounds with KCNK3 block; non-induced KCNK3 parental cells; stronger effect = lower value; thallium flux ratio (lower = more inhibition) at 10 µM; hit rate 40% among 2,400;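 active = thallium flux ratio, averaged over three wells, more than 5 SD below the buffer control mean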;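 also: host cells are CHO cells without KCNK3 induction; ratio is peak minus trough fluorescence over baseline then normalized to buffer controls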
# * marks the source's active call; other numbers are inactive results; i = inactive; nt = no result given; + = active, no number. Only some compounds are listed: those with a hit (about 3.7% of all), similar ones and a draw of the others.
SMILES,Kir21 block,KCNQ1 inh,KCNK3 block,hERG protect,KCNQ1 pot,KCNK9 block,KCNQ1 block val,CHO KCNQ1 ctr,KCNQ2 spec,KCNQ1-KCNE1 inh,KCNK3 inh conf,KCNK3 uninduced,others
Cc1ccc(NC(=O)c2cc(-c3cccs3)nc3ccccc23)nc1,-0.53,6*,-11*,-20,i,i,88*,0.37*,121%*,196%*,111*,0.14*,
c1ccc(CC2CCN(Cc3nc(-c4ccccc4)no3)CC2)cc1,-1.4,i,i,-12,i,i,nt,nt,nt,nt,nt,nt,KCNK9 block conf=i;Kir2-1 spec=i;KCNK9 uninduced=i
CN(C)S(=O)(=O)c1cccc(C(=O)Nc2cc(Cl)cc(Cl)c2)c1,1.8,7*,-13*,-10,i,i,67*,0.49,110%*,i,126*,i,
O=C(Oc1cccc(Nc2ncnc3ccccc23)c1)c1ccccc1Cl,1.6,12*,-9.6*,-23,i,-9*,140*,0.31*,131%*,+,139*,i,KCNK9 block conf=52%*;Kir2-1 spec=42%*;KCNK9 uninduced=44%*
O=C(O)c1ccc(-c2nc(-c3ccc(Cl)c(Cl)c3)cs2)cc1,3.1,i,i,-2,i,i,nt,nt,nt,nt,nt,nt,KCNK9 block conf=i;Kir2-1 spec=i;KCNK9 uninduced=i
CCOc1ccc(CN(C(=O)c2cccs2)C2CCS(=O)(=O)C2)cc1 (stereo unspecified),-0.33,i,i,-7,i,i,nt,nt,nt,nt,nt,nt,
CC(C)Oc1cccc(C(=O)C2CCCN(Cc3cnc(N4CCCC4)s3)C2)c1 (stereo unspecified),-0.03,i,i,-4,i,i,nt,nt,nt,nt,nt,nt,KCNK9 block conf=i;Kir2-1 spec=i;KCNK9 uninduced=i
CCOc1ccccc1N1CCN(c2ncnc3scc(-c4ccc(OC)cc4)c23)CC1,-1.8,8*,-9.4*,-35,i,-6.8*,142*,0.35*,141%*,174%*,140*,0.11*,
CCc1nc(N2CCN(Cc3ccc4c(c3)OCO4)CC2)c2oc3ccccc3c2n1,-0.69,9*,-9*,-17,i,i,128*,0.41,105%*,179%*,109*,0.14*,KCNQ1 APC inh=i
CCOc1cccc(C(=O)NC(=S)Nc2ccc3c(c2)OCCO3)c1,0.22,i,i,-6,i,i,nt,nt,nt,nt,nt,nt,KCNK9 block conf=i;Kir2-1 spec=i;KCNK9 uninduced=i
CCOC(=O)c1cc(-c2ccccc2)n(CC2CC(c3ccc(OC)cc3)=NO2)n1 (stereo unspecified),-0.42,i,i,-7,i,i,nt,nt,nt,nt,nt,nt,
COc1ccc(Cl)cc1C(=O)Nc1ccccc1N1CCCCC1,-0.43,7*,-8.9*,-12,i,-8.9*,103*,0.41,99%*,146%*,107*,i,KCNQ1 APC inh=i;KCNK9 block conf=50%*;Kir2-1 spec=i;KCNK9 uninduced=46%*
Cc1csc2c(N3CCN(C(=O)c4ccc(C(C)(C)C)cc4)CC3)ncnc12,0.09,9*,-9.8*,-21,i,i,138*,0.3*,137%*,170%*,130*,i,
CCC(C(=O)Nc1cccc(C(F)(F)F)c1)c1ccccc1 (stereo unspecified),0.18,11*,-9.4*,-12,i,-10*,104*,0.4,72%*,116%*,128*,0.13*,KCNQ1 APC inh=+;KCNK9 block conf=64%*;Kir2-1 spec=i;KCNK9 uninduced=44%*
CCOC(=O)c1ccccc1NC(=O)N1CCn2c(C)ccc2C1CC (stereo unspecified),-0.14,i,i,-14,i,i,nt,nt,nt,nt,nt,nt,
CCN(CC)S(=O)(=O)c1ccc2oc(SCc3ccc(F)cc3)nc2c1,-1,9*,-11*,-12,i,-8.7*,82*,0.45,80%*,102%*,100*,i,KCNK9 block conf=36%*;Kir2-1 spec=i;KCNK9 uninduced=41%*
Cc1nc2ccc(S(=O)(=O)Nc3cccc(-c4nc5cccnc5s4)c3C)cc2s1,0.84,12*,-9.6*,-21,i,i,145*,0.32*,105%*,+,114*,i,
O=C(Nc1cccnc1)c1cc(-c2cccc(Br)c2)nc2ccccc12,0.86,15*,-12*,-18,i,-9.2*,148*,0.31*,130%*,195%*,156*,0.1*,KCNK9 block conf=i;Kir2-1 spec=i;KCNK9 uninduced=38%*
CC(C)C1CC(CCNCc2ccc(N(C)C)cc2)(c2ccccc2)CCO1 (stereo unspecified),-2.4,i,i,-7,i,i,nt,nt,nt,nt,nt,nt,

# Screening data as filed in PubChem BioAssay.
